The values that follow come from ChEMBL document CHEMBL1123797, “Antianaphylactic benzophenones and related compounds” (1987).

One may read the Inhibition as the drop in the measured response relative to a control, in per cent.

The species named for assay [1] is Cavia porcellus. Kind of assay: Inhibition of histamine release from sensitized guinea pig chopped lung upon antigen challenge at 10 ug/mL. Type of assay: functional. The gist of the method: (§1)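 Guinea pigs sensitized to ovalbumin; lungs taken 3 weeks later, perfused with Tyrode, chopped into 0.5-mm cubes. 100-mg aliquots in Tyrode were preincubated 5 min at 37 °C, then compound or Tyrode and ovalbumin (5 mg in 0.1 mL) were added. Incubation was 15 min at 37 °C with rocking, and supernatant was bioassayed. Unchallenged control gave spontaneous release. Values are % inhibition, mean of ≥4 samples; Student's t-test.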

For assay [2], the species on record is Cavia porcellus. Kind of assay: Inhibition of slow reacting substance of anaphylaxis (SRS-A) release from sensitized guinea pig chopped lung upon antigen challenge at 10 ug/mL. Type of assay: functional. The gist of the method:
as §1

For assay [3], the species on record is Homo sapiens. Kind of assay: Inhibition of Histamine mediator release form passively sensitized human lung upon antigen challenge at 10 ug/mL dose. Type of assay: functional. In short, it runs like this: (§2)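 Healthy human lung from carcinoma surgery was chopped into 0.5-mm cubes and passively sensitized 18 h at 18 °C with atopic serum from cocksfoot-pollen-allergic patients. Tissue was preincubated 5 min with compound, challenged with pollen extract (0.1 mL, 1000 noon units) and incubated as for guinea pig lung. Supernatant was bioassayed on guinea pig ileum, with mepyramine-treated (0.4 μg/mL) ileum for SRS-A. Values are % inhibition of mediator release.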

The species named for assay [4] is Homo sapiens. The assay is described as follows: Inhibition of Histamine mediator release form passively sensitized human lung upon antigen challenge at 1 ug/mL dose. Type of assay: functional. In short, it runs like this:
as §2

For assay [5], the species on record is Homo sapiens. The assay is described as follows: Inhibition of Slow reacting substance of anaphylaxis (SRS-A) mediator release form passively sensitized human lung upon antigen challenge at 10 ug/mL dose. Type of assay: functional. The gist of the method:
as §2

Assay [6] is filed under the species Homo sapiens. Kind of assay: Inhibition of Slow reacting substance of anaphylaxis (SRS-A) mediator release form passively sensitized human lung upon antigen challenge at 1 ug/mL dose. Type of assay: functional. The gist of the method: as §2
Assay [7] deals with Cavia porcellus. Kind of assay: Mean collapse time after pretreatment with compound divided by mean collapse time of untreated control animals at 50 mg/kg po dose. Type of assay: functional. The gist of the method: (§3)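 Modified Herxheimer test in conscious sensitized guinea pigs, 4-5 per group. Compound was given orally at 25, 50 or 100 mg/kg 2 or 4 h before antigen challenge. Some groups also received mepyramine 0.5 mg/kg sc 0.5 h before challenge. D = mean collapse time of treated/untreated controls; M+D = mean collapse time of compound+mepyramine/mepyramine-dosed controls.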

In assay [8] the test system is Cavia porcellus. Kind of assay: Mean collapse time after pretreatment with compound and mepyramine divided by mean collapse time of mepyramine-dosed control animals at 50 mg/kg po dose. Type of assay: functional. In short, it runs like this:
as §3

Assay [9] relates to Cavia porcellus. Kind of assay: Time of dosing of compound before antigen challenge in conscious sensitized guinea pig at 50 mg/kg po dose. Type of assay: functional. The gist of the method:
as §3

For assay [10], the species on record is Cavia porcellus. Kind of assay: Compound was tested for the inhibition of histamine release from sensitized guinea pig chopped lung upon antigen challenge at 10 ug/mL. Type of assay: functional. The gist of the method: as §1
Assay [11] relates to Cavia porcellus. The assay is described as follows: Mean collapse time after pretreatment with compound and mepyramine divided by mean collapse time of mepyramine-dosed control animals at 100 mg/kg po dose. Type of assay: functional. In short, it runs like this: as §3
Assay [12] has as its system Cavia porcellus. Kind of assay: Mean collapse time after pretreatment with compound divided by mean collapse time of untreated control animals at 100 mg/kg po dose. Type of assay: functional. The gist of the method:
as §3

The subject of assay [13] is Cavia porcellus. The assay is described as follows: Time of dosing of compound before antigen challenge in conscious sensitized guinea pig at 100 mg/kg po dose. Type of assay: functional. The gist of the method:
as §3

The species named for assay [14] is Cavia porcellus. Kind of assay: Inhibition of slow reacting substance of anaphylaxis (SRS-A) release from sensitized guinea pig chopped lung upon antigen challenge. Type of assay: functional. The gist of the method:
as §1

The species named for assay [15] is Homo sapiens. Kind of assay: Inhibition of Histamine mediator release form passively sensitized human lung upon antigen challenge at 10(ug/mL) dose:
Type of assay: functional. In short, it runs like this:
as §2

The species entered for assay [16] is Homo sapiens. The assay is described as follows: Inhibition of Slow reacting substance of anaphylaxis (SRS-A) mediator release form passively sensitized human lung upon antigen challenge at 10(ug/mL) dose:
Type of assay: functional. The gist of the method: as §2

Assay [17] has as its system Cavia porcellus. Kind of assay: Effect on bronchospasm in conscious sensitized guinea pig upon antigen challenge (herxheimer) at 25 mg/kg po dose. Type of assay: functional, Bronchiole. In short, it runs like this:
as §3

Assay [18] has as its system Cavia porcellus. The assay is described as follows: Mean collapse time after pretreatment with compound and mepyramine divided by mean collapse time of mepyramine-dosed control animals at 25 mg/kg po dose. Type of assay: functional. In short, it runs like this:
as §3

In assay [19] the test system is Cavia porcellus. Kind of assay: Mean collapse time after pretreatment with compound divided by mean collapse time of untreated control animals at 25 mg/kg po dose. Type of assay: functional. In short, it runs like this:
as §3

Assay [20] relates to Cavia porcellus. The assay is described as follows: Time of dosing of compound before antigen challenge in conscious sensitized guinea pig at 25 mg/kg po dose. Type of assay: functional. In short, it runs like this: as §3
Assay [21] deals with Cavia porcellus. Kind of assay: Mean collapse time after pretreatment with compound and mepyramine divided by mean collapse time of mepyramine-dosed control animals at 2 mg/kg po dose. Type of assay: functional.
For assay [22], the system named is Cavia porcellus. Kind of assay: Mean collapse time after pretreatment with compound divided by mean collapse time of untreated control animals at 2 mg/kg po dose. Type of assay: functional.
Assay [23] has as its system Cavia porcellus. Kind of assay: Time of dosing of compound before antigen challenge in conscious sensitized guinea pig at 2 mg/kg po dose. Type of assay: functional.

Turning to `CCc1ccc([S+](C)[O-])c(C(=O)c2ccc(C)cc2)c1` (centres undefined), the Inhibition in the assay listed under Cavia porcellus [1] is reported as 3%; in the assay filed under Cavia porcellus [2] it was 40%; in the assay listed under Homo sapiens [3], 0%; in the assay listed under Homo sapiens [4], 0%; in the assay listed under Homo sapiens [5] it was 100%; in the assay listed under Homo sapiens [6], 75%.
On to `Cc1cccc(/C(=N/O)c2ccccc2)c1O`, for which the Inhibition in the assay filed under Cavia porcellus [2] is 0%; in the assay filed under Homo sapiens [3], 15%; in the assay listed under Homo sapiens [4], 8%; in the assay listed under Homo sapiens [5], 62%; in the assay listed under Homo sapiens [6] it was 39%.
`CCc1ccc(OC)c(C(=O)c2ccc([N+](=O)[O-])cc2)c1`: the figures for the Activity in the assay with Cavia porcellus [7] and in the assay on Cavia porcellus [8] were 0.8 and 2.1, respectively. Also, in the assay listed under Cavia porcellus [2], the Inhibition is 0%. Besides, the Time in the assay on Cavia porcellus [9] (dose 50 mg/kg) was 2 h.
On the same counts, the results for `CCc1ccc(O)c(C(=O)c2ccccc2)c1` are 2.5, 1.2, 22% and 2 h.
As for `CCc1ccc(O)c(C(=O)c2ccsc2)c1`, the Activity came to 0.8 in the assay with Cavia porcellus [7] and 2.3 with Cavia porcellus [8]. For the same compound, the Inhibition is listed as 37% in the assay listed under Cavia porcellus [10] and 26% in the assay filed under Cavia porcellus [2]. The Time in the assay with Cavia porcellus [9] (dose 50 mg/kg) came to 2 h.
Take `CCc1ccc(C(=O)c2ccc(F)cc2)c(O)c1`: the Activity with Cavia porcellus [7] stood at 1.3; with Cavia porcellus [11] it was 2.3; with Cavia porcellus [8] it was 2.8; in the assay on Cavia porcellus [12] it was 1.2. Moreover, in the assay listed under Cavia porcellus [2], the Inhibition is reported as 5%. Moreover, in the assay with Cavia porcellus [13], the Time came to 2 h.
In the case of `CCc1ccc(O)c(C(=O)c2cccn2C)c1`, the Activity was determined as 1.2 in the assay with Cavia porcellus [7] and 2.3 with Cavia porcellus [8]. Moreover, in the assay filed under Cavia porcellus [2], the Inhibition was 0%. Besides, the Time with Cavia porcellus [9] (dose 50 mg/kg) worked out at 2 h.
`CCc1ccc(O)c(/C(=N/O)c2ccc(Cl)cc2)c1`: the Inhibition is on record as 28% in the assay filed under Cavia porcellus [1]; 51% in the assay filed under Cavia porcellus [2]; 0% in the assay filed under Homo sapiens [3]; 0% in the assay listed under Homo sapiens [4]; 91% in the assay filed under Homo sapiens [5]; 93% in the assay filed under Homo sapiens [6].
On to `CCc1ccc(O)c(S(=O)(=O)c2ccc(Cl)cc2)c1`, for which, in the assay listed under Cavia porcellus [14], the Inhibition was determined as 19%.
`C=C(c1ccc(C)cc1)c1cc(CC)ccc1O`: the Activity in the assay on Cavia porcellus [7] is 1; with Cavia porcellus [8], 3.5. The Inhibition in the assay listed under Cavia porcellus [2] is 0%; in the assay filed under Homo sapiens [15] it was 0%; in the assay listed under Homo sapiens [16] it was 84%.
As to `CCc1ccc(O)c(C(=O)c2ccc(Cl)cc2)c1`, the “Time of dosing before antigen challenge.” value in the assay on Cavia porcellus [17] is 4 h. Moreover, the Inhibition in the assay listed under Cavia porcellus [1] was determined as 3%; in the assay listed under Cavia porcellus [2], 51%; in the assay filed under Homo sapiens [3] it was 0%; in the assay filed under Homo sapiens [4], 0%; in the assay listed under Homo sapiens [5], 100%; in the assay listed under Homo sapiens [6], 74%. Further, the Activity is recorded as 1.8 in the assay on Cavia porcellus [11], 2.7 in the assay on Cavia porcellus [18], 1.4 with Cavia porcellus [12] and 0.8 in the assay on Cavia porcellus [19]. Also, the Time with Cavia porcellus [13] came out at 2 h.
In the case of `CCc1ccc(O)c([S+]([O-])c2ccc(Cl)cc2)c1` (centres undefined), the Activity with Cavia porcellus [7] is 1; with Cavia porcellus [18] it was 1.7; with Cavia porcellus [8], 1.7; in the assay on Cavia porcellus [19], 1.3. In addition, the Inhibition in the assay listed under Cavia porcellus [1] stood at 26%; in the assay listed under Cavia porcellus [2] it was 48%; in the assay filed under Homo sapiens [3], 31%; in the assay filed under Homo sapiens [4], 0%; in the assay listed under Homo sapiens [5] it was 99%; in the assay listed under Homo sapiens [6], 69%. For the same compound, the Time amounted to 4 h in the assay on Cavia porcellus [20] and 2 h in the assay with Cavia porcellus [9] (dose 50 mg/kg).
Consider `CCc1ccc(O)c(S(=O)(=O)c2ccccc2)c1`, for which the Inhibition in the assay listed under Cavia porcellus [14] amounted to 0%.
As for `CCc1ccc(O)c(C(=O)c2cccs2)c1`, the Activity was found to be 0.7 with Cavia porcellus [7] and 1.6 in the assay on Cavia porcellus [8]. Further, the Inhibition in the assay listed under Cavia porcellus [1] is 0%; in the assay listed under Cavia porcellus [2], 59%; in the assay listed under Homo sapiens [3], 0%; in the assay filed under Homo sapiens [4], 0%; in the assay listed under Homo sapiens [5] it was 67%; in the assay filed under Homo sapiens [6], 55%. The Time with Cavia porcellus [9] (dose 50 mg/kg) was found to be 2 h.
Regarding `CCc1ccc(OC)c(C(O)c2ccc(Cl)cc2)c1` (centres undefined), the Inhibition in the assay filed under Cavia porcellus [2] is listed as 14%. The Activity with Cavia porcellus [18] is given as 2.7; with Cavia porcellus [19] it was 0.8. In addition, in the assay on Cavia porcellus [9] (dose 25 mg/kg, in the assay text read “at 25 mg/kg po dose” for “at 50 mg/kg po dose”), the Time is 2 h.
As to `CCc1cccc(C(=O)c2ccc(Cl)cc2Cl)c1O`, the Inhibition worked out at 8% in the assay filed under Cavia porcellus [1]; 44% in the assay filed under Cavia porcellus [2]; 60% in the assay filed under Homo sapiens [3]; 20% in the assay listed under Homo sapiens [4]; 100% in the assay filed under Homo sapiens [5]; 85% in the assay listed under Homo sapiens [6].
With `CN1CCC(=C2c3ccccc3CC(=O)c3sccc32)CC1` [KETOTIFEN], the Inhibition in the assay filed under Cavia porcellus [1] came out at 37%; in the assay listed under Cavia porcellus [2] it was 38%; in the assay listed under Homo sapiens [3], 23%; in the assay filed under Homo sapiens [4], 0%; in the assay filed under Homo sapiens [5] it was 100%; in the assay filed under Homo sapiens [6] it was 51%. Moreover, the Activity with Cavia porcellus [21] was determined as 3.1; in the assay on Cavia porcellus [22] it was 4.2. For the same compound, the Time in the assay with Cavia porcellus [23] worked out at 2 h.
